Results pooled from the literature.
Lines come from different studies, so protocols differ.
Observed: cell growth or viability

SMILES	cell line	assay	setting	IC50
Nc1nnc(-c2ccccc2O)cc1N1CC2CCC(C1)N2c1ccnc(F)c1	VCaP	ATP luminescence	7 days	> 1 µM
COc1ccc2c(c1)/C(=N/NC(N)=S)C(=O)N2CCn1ncc2c(=O)[nH]cnc21	BALB/3T3 clone A31	SRB	72 h	77.5 µg/mL
COc1cc([C@@H]2c3cc4c(cc3[C@@H](O[C@@H]3O[C@@H]5CO[C@@H](C)O[C@H]5[C@H](O)[C@H]3O)[C@H]3COC(=O)[C@H]23)OCO4)cc(OC)c1O	K562	MTS	72 h	0.03 µM
Cc1ccc(S(=O)(=O)n2cc(/C=N/NC(=O)c3cccc(Cl)c3)c3ccccc32)cc1	MCF-10A	MTT	48 h	> 50 µM
CC(C)[C@@H](C)NC(=O)c1cc(-c2cc3ccccc3n2C)cc(C(=O)NCCc2ccccn2)n1	JHH7	CCK-8		25.3 µM
Nc1ccn([C@@H]2O[C@H](CO)[C@@H](O)C2(F)F)c(=O)n1	4T1	MTT	24 h	5.78 µg/mL
CC(=O)c1ccc2cc(S(=O)(=O)Nc3ccccc3)ccc2c1	MDCK	neutral red	48 h	90.9 µM
FC(F)(F)c1cc(OCc2cc(-c3ccc(Cl)cc3Cl)no2)c2ccccc2n1	K562	MTS	72 h	> 100 µM
CC(=O)c1ccc2cc(S(=O)(=O)Nc3ccccc3C)ccc2c1	MDCK	neutral red	48 h	21.8 µM
Cc1ccc(S(=O)(=O)n2cc(/C=N/NC(=O)c3cccnc3)c3ccccc32)cc1	MCF-10A	MTT	48 h	> 50 µM
CC(=O)c1ccc2cc(S(=O)(=O)Nc3ccccc3Cl)ccc2c1	MDCK	neutral red	48 h	12.7 µM
CCOC(=O)c1c(C)nc2ccc(-c3cccc(F)c3)cc2c1O	MCF-10A	MTT	48 h	≥ 100 µM
COC[C@H](NC(=O)c1ccn(S(C)(=O)=O)c1)C(=O)Nc1nc(-c2cccc(N3C[C@@H](C)O[C@@H](C)C3)n2)cs1	VCaP	ATP luminescence	7 days	0.0265 µM
CC(C)[C@@H]1NC(=O)/C(=C/c2cnc[nH]2)NC1=O	NCI-H446	SRB		> 15 µM
FC(F)(F)c1ccc(-c2cc(COc3cc(C(F)(F)F)nc4ccccc34)on2)cc1	K562	MTS	72 h	> 100 µM
Cc1ccc(S(=O)(=O)n2cc(/C=N/NC(=O)c3ccccc3Br)c3ccccc32)cc1	MCF-10A	MTT	48 h	> 50 µM

SMILES	cell line	assay	setting	IC50
C/C(=C\C(=O)N[C@H](C(=O)N1CCC[C@H]1C(=O)N(c1ccccc1)c1ccc(I)cc1)C(C)(C)C)c1ccc(OP(=O)(O)O)cc1	JHH7	CCK-8		7.19 µM
COc1cccc2c1C(=O)c1c(O)c3c(c(O)c1C2=O)C[C@@](O)(C(=O)CO)C[C@@H]3O[C@H]1C[C@H](N)[C@H](O)[C@H](C)O1	NCI-H446		96 h	0.0365 µM
Cc1ccc(S(=O)(=O)n2cc(/C=N/NC(=O)c3ccccc3)c3ccccc32)cc1	MCF-10A	MTT	48 h	> 50 µM
O=c1cc(OCc2cc(-c3ccccc3)no2)c2ccccc2o1	K562	MTS	72 h	> 100 µM
CC(=O)c1ccc2cc(S(=O)(=O)Nc3ccc(F)cc3)ccc2c1	MDCK	neutral red	48 h	93.4 µM
O=C1C(=O)N(CCn2ncc3c(=O)[nH]cnc32)c2ccc(Cl)cc21	BALB/3T3 clone A31	SRB	72 h	11.4 µg/mL
CC(=O)c1ccc2cc(S(=O)(=O)Nc3cccnc3)ccc2c1	MDCK	neutral red	48 h	20.7 µM
Cc1ccc(S(=O)(=O)n2cc(/C=N/NC(=O)c3ccc(Br)cc3)c3ccccc32)cc1	MCF-10A	MTT	48 h	> 50 µM
Nc1ncnc2c1ncn2CCN1C(=O)C(=O)c2cc(Cl)ccc21	BALB/3T3 clone A31	SRB	72 h	24.4 µg/mL
COc1cccc2c1C(=O)c1c(O)c3c(c(O)c1C2=O)C[C@@](O)(C(=O)CO)C[C@@H]3O[C@H]1C[C@H](N)[C@H](O)[C@H](C)O1	NCI-H446	SRB		0.8 µM
CCCCC(=O)Nc1ccc(-c2ccc3ncn(CCC)c(=O)c3c2)cn1	human PBMC	CCK-8	72 h	> 10 µM
Cc1ccc(S(=O)(=O)n2cc(/C=N/NC(=O)c3ccco3)c3ccccc32)cc1	MCF-10A	MTT	48 h	> 50 µM
COc1ccc2c(c1)C(=O)C(=O)N2CCn1cnc2c(N)ncnc21	BALB/3T3 clone A31	SRB	72 h	55.3 µg/mL
Cc1ccc(S(=O)(=O)n2cc(/C=N/NC(=O)Cc3ccccc3C(F)(F)F)c3ccccc32)cc1	MCF-10A	MTT	48 h	> 50 µM
O=C1C(=O)N(CCn2ncc3c(=O)[nH]cnc32)c2ccc(F)cc21	BALB/3T3 clone A31	SRB	72 h	19.6 µg/mL
